Data set [1] is described as follows: Binding affinity to HIV1 gp41-GCN4-pIQI fusion protein IQN17. Details: species or system Human immunodeficiency virus 1; call rule not given here. Put shortly: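 β-peptides labeled at the N-terminus with fluorescein-hexanoic acid NHS ester and tested in a direct fluorescence polarization assay against IQN17. IQN17 is a trimeric fusion of 17 gp41 N-terminal residues with a 29-residue isoleucine zipper. KD is taken at 50% binding of IQN17. Binding curves run in triplicate.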

A short description of data set [2]: Cytotoxicity against human MT2 cells by MTT colorimetric method. In kind it is cell-based. Put shortly:
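Uninfected MT-2 cells cultured with a range of β-peptide concentrations, without virus. Viability read by MTT colorimetric assay. CC50 is the concentration giving 50% inhibition of MT-2 cell growth. Triplicate samples at each concentration.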
For orientation: Tetrazolium assays rely on reduction of a dye to a coloured formazan, in cell work by metabolically active cells.

The subject of data set [3] is Human immunodeficiency virus 1. Nature of the data set: Antiviral activity against HIV1 3B infected human MT2 cells assessed as cytoprotection after 5 days by MTT colorimetric method. To be noted: Human immunodeficiency virus 1, 3B, MT2, 120 h. In kind it is functional, organism-based. A digest of the protocol:
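MT-2 human T-cells plated with a range of β-peptide concentrations and cultured with wild-type HIV-1 IIIB for 5 days. Live cells measured by MTT reduction to formazan, read at 595 nm. EC50 is the peptide concentration giving 50% survival of infected cells. Triplicate samples at each concentration.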

A short description of data set [4]: Selectivity ratio of CC50 for human MT2 cells to EC50 for HIV1 3B infected human MT2 cells. In kind it is ADME, cell-based. The following applies: for selectivity ratio: MT2 cells and HIV1 3B infected MT2 cells, read-out: Ratio CC50/EC50. A digest of the protocol:
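Ratio of CC50 to EC50. CC50 comes from MTT viability of uninfected MT-2 cells given peptide alone. EC50 comes from MTT survival of MT-2 cells infected with HIV-1 IIIB after 5 days. Both curves used triplicate samples.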

Some results are limits rather than exact numbers.

One may read the Kd as the free concentration of one partner at which half of the binding sites on the other are occupied at equilibrium, for simple one-to-one binding. Read a high Kd as a looser complex. Usually CC50 stands for the concentration that lowers cell viability or growth by half. High values mean lower toxicity to the cells, low ones greater toxicity to the cells. What is called EC50 is the concentration giving half of the maximal effect. Compound `CC[C@@](C)(CC(=O)N[C@H](CC(=O)O)CC(=O)NC(C)(C)CC(=O)NC(CC(=O)N[C@@H](CCN)CC(=O)NC(C)(C)CC(=O)N[C@H](CC(=O)NC(CC(=O)O)CC(=O)O)Cc1c[nH]c2ccccc12)Cc1cccnc1)NC(=O)CC(C)(C)NC(=O)C[C@@H](N)CCN` (stereo partly specified) registered a Kd in data set [1] of 104 µM. The compound further came in with a CC50 in data set [2] of over 250 µM. The EC50 in data set [3] was over 250 µM. The “Ratio CC50/EC50” value in data set [4] (mt2) is “Not Active”.

Take `CC[C@@](C)(CC(=O)N[C@H](CC(=O)O)CC(=O)NC(C)(C)CC(=O)NC(CC(=O)N[C@@H](CCN)CC(=O)NC(C)(C)CC(=O)N[C@H](CC(=O)NC(CC(=O)O)CC(=O)O)Cc1c[nH]c2ccccc12)Cc1ccccc1Cl)NC(=O)CC(C)(C)NC(=O)C[C@@H](N)CCN` (stereo partly specified): the dissociation constant (Kd) in data set [1] was found to be 13.3 µM. In data set [2], this compound gave a CC50 of 31 µM. The EC50 in data set [3] came out at 8.8 µM. Also, in data set [4], the selectivity ratio was determined as 3.5.

Take enfuvirtide: the EC50 in data set [3] was 0.0375 µM.

In data set [1], `CC[C@@](C)(CC(=O)N[C@H](CC(=O)O)CC(=O)NC(C)(C)CC(=O)NC(CC(=O)N[C@@H](CCN)CC(=O)NC(C)(C)CC(=O)N[C@H](CC(=O)NC(CC(=O)O)CC(=O)O)Cc1c[nH]c2ccccc12)Cc1ccc(I)cc1)NC(=O)CC(C)(C)NC(=O)C[C@@H](N)CCN` (stereo partly specified) had a Kd of 14.1 µM. This compound returned a CC50 in data set [2] of 23 µM. Also, the EC50 in data set [3] was determined as 8.9 µM.

With `CC[C@@](C)(CC(=O)N[C@H](CC(=O)O)CC(=O)NC(C)(C)CC(=O)NC(CC(=O)N[C@@H](CCN)CC(=O)NC(C)(C)CC(=O)N[C@H](CC(=O)NC(CC(=O)O)CC(=O)O)Cc1c[nH]c2ccccc12)Cc1cccc(C(F)(F)F)c1)NC(=O)CC(C)(C)NC(=O)C[C@@H](N)CCN` (stereo partly specified), in data set [1], the affinity, expressed as Kd, was 10.2 µM. Also, in data set [2], the CC50 worked out at 150 µM. Besides, the EC50 in data set [3] turned out to be 19 µM. The selectivity ratio in data set [4] was found to be 7.9.

`CC[C@@](C)(CC(=O)N[C@H](CC(=O)O)CC(=O)NC(C)(C)CC(=O)N[C@@H](CC(=O)N[C@@H](CCN)CC(=O)NC(C)(C)CC(=O)N[C@H](CC(=O)NC(CC(=O)O)CC(=O)O)Cc1c[nH]c2ccccc12)Cc1c[nH]c2ccccc12)NC(=O)CC(C)(C)NC(=O)C[C@@H](N)CCN` displayed a Kd in data set [1] of 16.5 µM. In data set [2], this compound yielded a 50% cytotoxic concentration (CC50) of 100 µM. In addition, the EC50 in data set [3] was 56 µM. Besides, the selectivity ratio in data set [4] was determined as 1.8.

With `CC[C@@](C)(CC(=O)N[C@H](CC(=O)O)CC(=O)NC(C)(C)CC(=O)NC(CC(=O)N[C@@H](CCN)CC(=O)NC(C)(C)CC(=O)N[C@H](CC(=O)NC(CC(=O)O)CC(=O)O)Cc1c[nH]c2ccccc12)Cc1cccc(F)c1)NC(=O)CC(C)(C)NC(=O)C[C@@H](N)CCN` (stereo partly specified), the Kd in data set [1] was 15.7 µM. In addition, the CC50 in data set [2] is 50 µM. For the same compound, in data set [3], the EC50 turned out to be 18 µM.

In data set [1], `CC[C@@](C)(CC(=O)N[C@H](CC(=O)O)CC(=O)NC(C)(C)CC(=O)NC(CC(=O)N[C@@H](CCN)CC(=O)NC(C)(C)CC(=O)N[C@H](CC(=O)NC(CC(=O)O)CC(=O)O)Cc1c[nH]c2ccccc12)Cc1ccc2ccccc2c1)NC(=O)CC(C)(C)NC(=O)C[C@@H](N)CCN` (stereo partly specified) showed a Kd of 12.2 µM. The same compound had a CC50 in data set [2] of 23 µM. Moreover, the EC50 in data set [3] amounted to 8.2 µM.

(Values after ChEMBL document CHEMBL1151938, “Identification of a beta3-peptide HIV fusion inhibitor with improved potency in live cells” (Bioorg Med Chem Lett, 2009).)
